DNA FID counter – compounds displacing fluorescent DNA intercalator, primary screen, artefact control for HCV NS3 helicase inhibitor project, biochemical, FID fluorescence; DNA fluorescent intercalator displacement; inhibition, % at 7.9 µM; actives 0.17% (n = 290,000); in the data active means inhibition above about 37%;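 further: higher means more ethidium bromide displaced from hairpin DNA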
ANO1 activ – TMEM16A chloride channel activators or potentiators, primary screen, cell-based, HTS. HEK293 TMEM16A/YFP-H148Q/I152L, iodide quench fluorescence; active compounds read low. B-score at 10 µM. actives 0.3% (n = 340,000). Anoctamin-1 (Mus musculus), Q8BHY3. AID 623877, 2012;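 active means fluorescence-ratio B-score plate-corrected deviation score at least 3 library SD below zero, with starting fluorescence score within 5 deviations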;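 further: channel opened by trigger with iodide after compound preincubation; score built on the fluorescence ratio of max minus min over baseline; more negative score means more quench and so TMEM16A activation or potentiation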
Target sequence (Q8BHY3 whole entry, looked up): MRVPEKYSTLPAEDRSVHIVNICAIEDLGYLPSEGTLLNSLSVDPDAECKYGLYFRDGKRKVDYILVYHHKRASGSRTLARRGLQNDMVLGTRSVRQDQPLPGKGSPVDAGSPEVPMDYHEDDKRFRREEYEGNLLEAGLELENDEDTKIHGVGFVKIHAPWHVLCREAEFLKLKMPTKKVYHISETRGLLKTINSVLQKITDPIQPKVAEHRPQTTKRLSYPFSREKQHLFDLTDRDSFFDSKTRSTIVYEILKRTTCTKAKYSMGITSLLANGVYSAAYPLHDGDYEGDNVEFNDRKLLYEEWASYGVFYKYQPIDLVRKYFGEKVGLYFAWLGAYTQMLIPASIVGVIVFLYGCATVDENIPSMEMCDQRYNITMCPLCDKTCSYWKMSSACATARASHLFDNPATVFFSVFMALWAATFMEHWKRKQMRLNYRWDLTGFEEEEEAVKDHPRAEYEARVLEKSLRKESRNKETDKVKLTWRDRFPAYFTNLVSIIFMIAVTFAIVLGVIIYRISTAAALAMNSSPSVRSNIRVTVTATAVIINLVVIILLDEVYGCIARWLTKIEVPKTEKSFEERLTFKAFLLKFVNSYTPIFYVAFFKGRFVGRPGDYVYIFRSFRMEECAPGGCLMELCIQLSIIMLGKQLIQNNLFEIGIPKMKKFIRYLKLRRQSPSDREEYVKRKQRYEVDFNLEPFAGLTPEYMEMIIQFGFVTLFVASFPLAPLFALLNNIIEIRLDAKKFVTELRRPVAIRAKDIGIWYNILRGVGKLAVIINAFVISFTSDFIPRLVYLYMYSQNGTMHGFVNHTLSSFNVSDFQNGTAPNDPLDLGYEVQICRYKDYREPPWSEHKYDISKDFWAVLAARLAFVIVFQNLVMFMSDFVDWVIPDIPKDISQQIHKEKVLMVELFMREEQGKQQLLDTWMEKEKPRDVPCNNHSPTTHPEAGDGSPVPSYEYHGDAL
SR-BI DiI-HDL act – activators of SR-BI mediated DiI-HDL uptake, primary screen, ldlA[mSR-BI] CHO cells, DiI fluorescence; 3 h; 100 = double the neutral-control signal; activation, % at 12.5 µM; actives 0.096% (n = 320,000); AID 504775, 2011;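 active means mean replicate activation of at least 60% and every replicate at or above 60%; inconclusive means mean or all-replicate condition met, but not both; inactive means mean below 60% and not all replicates reaching 60%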
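Test system: SR-BI-overexpressing, LDLR-lacking CHO cells; Medium: Ham's F12 with 0.5% BSA, HEPES 25 mM, pH 7.4; Schedule: 3 h, 37 °C; Technique: bottom-read fluorescence, 550/595 nm.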
ANO1 block – TMEM16A chloride channel inhibitors, primary screen, cell-based, HTS; HEK293 TMEM16A/YFP iodide influx fluorescence, ionomycin; actives 1.2% (n = 310,000); normalized B-score (activity score, 25-100; higher = stronger inhibition) at 10 µM;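 active means ratio plate-corrected score three or more library SD toward inhibition, starting fluorescence score within five deviations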;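 further: score derived from kinetic fluorescence span divided by baseline fluorescence per well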
Kir21 block – inhibitors of mouse Kir2.1 inward-rectifier potassium channel. HEK293-Kir2.1, FluxOR thallium flux fluorescence; active compounds read low. B-score at 10 µM. actives 0.85% (n = 310,000). AID 1672, 2009;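 active means fluorescence ratio B-score at or below minus 3 SD of library scores, with starting-brightness B-score within 2 SD, cut at about -4.2 in these data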;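 further: channel flux triggered by added potassium and thallium sulfate stimulus; B-score of peak minus minimum fluorescence over baseline after thallium stimulus; more negative B-score means stronger Kir2.1 block with less thallium influx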
SR-BI DiI inh – inhibitors of SR-BI mediated HDL lipid uptake, primary screen, ldlA[mSR-BI] cells, fluorescence, single point. ldlA[mSR-BI] CHO cells, DiI-HDL uptake fluorescence, 3 h. Scavenger receptor class B member 1 (Mus musculus), Q61009. inhibition, % at 12.5 µM. actives 0.96% (n = 320,000). AID 488896, 2010;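 active means mean replicate inhibition of at least 70% and a set share of replicates each scoring 70 or more; inconclusive means meets just one of the two criteria; inactive means fails both criteria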
Of the large screens only hits and unclear results are named; the others gave an inactive call. This is a sample that favours compounds with a hit; in the whole collection about 3% have one here.

CCCCn1c(=O)c2ccccc2c2ccccc2c1=O	none (no result: Kir21 block)
Cc1ccc(NC(=O)c2ccc3c(=O)n4c(nc3c2)CCC4)cc1S(=O)(=O)N(C)C	SR-BI DiI inh 75 (no result: DNA FID counter, ANO1 block, Kir21 block)
CC1CCN(c2ccc(-c3cccc(NC(=O)c4ccco4)c3)nn2)CC1	none (no result: DNA FID counter)
CN(C)c1ccc(/C=N/NC(=O)C(=O)/C=C2\NC3(CCCC3)Cc3ccccc32)cc1	SR-BI DiI inh 94.0
O=C1C2C3C=CC(C3)C2C(=O)N1c1ccc2ccccc2n1 (stereo unspecified)	none
CCC(C)[C@@H](CN(N=O)[C@@H](Cc1ccccc1)CN(C)N=O)N(CCc1ccccc1)N=O (stereo partly specified)	SR-BI DiI-HDL act 68
COc1ccc(-c2oc(NC(=O)c3ccc(C)cc3)c(C#N)c2-c2ccc(OC)cc2)cc1	none
S=C(S)N1CCCC1	ANO1 block 100 (no result: DNA FID counter, Kir21 block)
Cc1ccccc1-n1c2nc(=O)n(C)c(=O)c-2cc2ccccc21	ANO1 block 100
CCC(C)(C)c1ccc(OCCCC[n+]2ccc(C)cc2)c(C(C)(C)CC)c1	DNA FID counter 45.7, ANO1 block 100, Kir21 block -4.91 (no result: ANO1 activ, SR-BI DiI-HDL act, SR-BI DiI inh)
COc1ccc(NC(=O)C(=O)NCCN2CCN(C(=O)c3ccc(C(C)(C)C)cc3)CC2)cc1	SR-BI DiI inh 77
Oc1ccccc1N=N/C(=N/Nc1ccccc1O)c1ccccc1	none (no result: DNA FID counter)
COc1ccc(C(=O)Nc2cc3c4c(c2)C(C)C(=O)N4CCC3)cc1OC (stereo unspecified)	SR-BI DiI inh 79 (no result: DNA FID counter)
Cc1ccc(-c2nnc(SCCC(=O)N3CCOCC3)o2)cc1	ANO1 activ -39
Cn1c(SCC(=O)NCC2CCCO2)ncc(C(=O)Nc2ccc(Cl)cc2)c1=O (stereo unspecified)	none (no result: DNA FID counter)
Cc1cccc(N2CCN(Cc3cc(=O)n4ccsc4n3)CC2)c1C	ANO1 activ -13.8
C/C(=N\NC1=NCCN1)c1ccccc1	none
C=CCN(c1nc(C)cc(OC)n1)S(=O)(=O)c1ccccc1	Kir21 block -7.94
NNC(=O)c1oc2nc(-c3ccc(Cl)cc3)cc(-c3ccccc3)c2c1N	SR-BI DiI inh 106
N=C1C(c2nc(-c3ccc(Cl)cc3)cs2)=C(O)CN1NC(=O)c1ccc(O)cc1	none (no result: SR-BI DiI-HDL act, SR-BI DiI inh)
Cc1ccc(N2CCN(S(=O)(=O)c3ccc4oc(=O)ccc4c3)CC2)c(C)c1	none (no result: SR-BI DiI-HDL act, SR-BI DiI inh)
COc1ccc(N2CCN(CC(O)COCCOc3ccc(Br)cc3)CC2)cc1 (stereo unspecified)	Kir21 block -4.3
COc1ccc(-c2c[n+]3c(n2-c2ccccc2)SCC3)cc1OC	ANO1 activ -29
CC1=C(C(=O)NC(C)c2ccccc2)C2(CCC(C)CC2)OC1=O (stereo unspecified)	none
Cc1[nH]n(-c2ccccc2)c(=O)c1CCO	none
Cc1cc(C)cc(OCC(=O)OCC(=O)c2cc(C)n(C3CC3)c2C)c1	none
CC(=O)N1CCN(c2ccc(NC(=O)c3cccc(Cl)c3Cl)cc2)CC1	none
O=C(O)CCC(=O)NCCn1c(-c2ccccc2)csc1=Nc1ccccc1	none
O=C(CSC1=NNC(c2ccccn2)S1)Nc1ccc(C(F)(F)F)cc1 (stereo unspecified)	SR-BI DiI inh 94.7
COc1ccc(/C=C(/NC(=O)c2ccco2)C(=O)NCc2ccco2)cc1OC	none
C/C(=N\NC(=O)c1c(Cl)cnn1C)c1cccc(NC(=O)c2ccc(C)cc2)c1	SR-BI DiI inh 84.8
COC(=O)c1ccc2c(c1)C(C)(C)C(/C=C/c1ccc(OC)c(OC)c1OC)=[N+]2C	Kir21 block -7.22, SR-BI DiI inh 105.2
Cc1[nH]n(-c2ccccc2)c(=O)c1C(C[N+](=O)[O-])c1ccc(Br)cc1 (stereo unspecified)	ANO1 block 25
COc1cccc(C(C[N+](=O)[O-])c2c(C)[nH]n(-c3ccccc3)c2=O)c1 (stereo unspecified)	Kir21 block -13
Cc1ccc(SC(C)C(=O)Nc2ccccc2-c2ccccc2)cc1 (stereo unspecified)	Kir21 block -6.91
COc1ccc(C(=O)Nc2oc(-c3ccccc3)c(-c3ccccc3)c2C#N)cc1	SR-BI DiI inh 83
CCSc1nnc(NC(=O)CSc2nccn2-c2cc(C)cc(C)c2)s1	none (no result: ANO1 activ, SR-BI DiI-HDL act, SR-BI DiI inh)
N#C/C(=C/c1ccc(O)c([N+](=O)[O-])c1)C(=O)Nc1ccccc1	ANO1 block 25
COc1ccccc1CN(C)CC(=O)Nc1ccccc1-c1ccccc1	none
COc1ccc(Cl)cc1NC(=O)CNCc1cccs1	none
Cc1cccc(C(=O)OCC(=O)NCc2ccco2)c1	none (no result: DNA FID counter, ANO1 block, Kir21 block)
O=C(NCCNC(=O)c1ccccn1)c1ccccc1	none (no result: SR-BI DiI-HDL act, SR-BI DiI inh)
O=C(CSc1nnc(C2CC2)n1C1CC1)Nc1cccc(Br)c1	none (no result: DNA FID counter, ANO1 block, Kir21 block)
COc1ccc(CC(=O)Nc2ccc3c(c2)CCC3)cc1OC	ANO1 block 25
Cc1ccc(C(=O)Nc2nc(=O)n(C(=O)C3CC3)s2)cc1	none
COc1ccc(-c2c(-c3ccc(OC)nc3)c3ccccc3n2C)cc1	SR-BI DiI inh 77.5 (no result: DNA FID counter, ANO1 block, Kir21 block)
C/C=C/c1ccc(OCC(O)CNCCc2ccc(OC)cc2)c(OC)c1 (stereo unspecified)	Kir21 block -6
N#C/C(=N/Nc1ccc(OC(F)(F)F)cc1)C(N)=S	ANO1 block 100
O=C(NCC(O)c1ccc([N+](=O)[O-])cc1)Nc1ccccc1 (stereo unspecified)	none
CC(=O)Nc1ccc(NC(=O)C/C(C)=N/NC(=O)c2cccc3ccccc23)cc1	none (no result: SR-BI DiI-HDL act, SR-BI DiI inh)
COc1ccc(/C=N/NC(=O)c2cc(Br)ccc2O)cc1Cn1cc(Cl)cn1	ANO1 block 100
Cn1c(=O)nc2n(Cc3ccccc3)c3ccccc3cc-2c1=O	ANO1 block 100
COCCCNC(=O)CCc1c(C)nc2c(c(C)nn2-c2ccc(C)cc2)c1C	none
COc1ccc(OCC(=O)Nc2ccc(N3CCN(C(=O)c4ccccc4)CC3)c(Cl)c2)cc1	none
NC(=O)c1cc(S(=O)(=O)NCc2ccc(F)cc2)cs1	ANO1 activ -14
Cn1nc(-c2ccc(Cl)cc2)c2cc(C(=O)NCCN3CCOCC3)sc21	SR-BI DiI inh 86.3
c1ccc(-c2noc(CN3CCCC(OCc4ccccn4)C3)n2)cc1 (stereo unspecified)	DNA FID counter 60 (no result: SR-BI DiI-HDL act, SR-BI DiI inh)
O=C(COc1ccc(Br)cc1)Nc1ccncc1	none
COc1ccc(C(=O)Nc2ccncc2)cc1[N+](=O)[O-]	none
COc1cccc(-c2noc(N)c2C#N)c1	none
